Experimental findings from ChEMBL document CHEMBL3784974, “Design and Structural Characterization of Potent and Selective Inhibitors of Phosphatidylinositol 4 Kinase IIIβ” (J Med Chem, 2016) are described below.

A value given as a limit tells only on which side of the number the result lay.

Experiment [1] is described as follows: Inhibition of GST-tagged recombinant human full length PI4K3beta expressed in insect cells preincubated for 15 mins followed by addition of cold ATP/gamma32P-ATP measured after 30 mins in presence of MgCl2. The gist of the method: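 Membrane-capture radiometric assay. Purchased enzyme, final 2.5 nM. Enzyme preincubated 15 min with inhibitor (diluted in 10% DMSO), then 30 min reaction. Final: 20 mM Bis-Tris propane pH 7.5, 10 mM MgCl2, 0.075 mM Triton X-100, 0.5 mM EGTA, 1 mM DTT, 100 µM PI in PI:DOPS:DOPC, 500 ng/µL BSA, 2% DMSO, 10 µM ATP, 1 uCi γ32P-ATP. Product spotted on nitrocellulose, washed in 1M NaCl/1% phosphoric acid, phosphorimaged.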

In experiment [2] the target is T1, Phosphatidylinositol 4,5-bisphosphate 3-kinase catalytic subunit delta isoform (Homo sapiens, UniProt O00329).
T1 sequence (O00329 whole entry): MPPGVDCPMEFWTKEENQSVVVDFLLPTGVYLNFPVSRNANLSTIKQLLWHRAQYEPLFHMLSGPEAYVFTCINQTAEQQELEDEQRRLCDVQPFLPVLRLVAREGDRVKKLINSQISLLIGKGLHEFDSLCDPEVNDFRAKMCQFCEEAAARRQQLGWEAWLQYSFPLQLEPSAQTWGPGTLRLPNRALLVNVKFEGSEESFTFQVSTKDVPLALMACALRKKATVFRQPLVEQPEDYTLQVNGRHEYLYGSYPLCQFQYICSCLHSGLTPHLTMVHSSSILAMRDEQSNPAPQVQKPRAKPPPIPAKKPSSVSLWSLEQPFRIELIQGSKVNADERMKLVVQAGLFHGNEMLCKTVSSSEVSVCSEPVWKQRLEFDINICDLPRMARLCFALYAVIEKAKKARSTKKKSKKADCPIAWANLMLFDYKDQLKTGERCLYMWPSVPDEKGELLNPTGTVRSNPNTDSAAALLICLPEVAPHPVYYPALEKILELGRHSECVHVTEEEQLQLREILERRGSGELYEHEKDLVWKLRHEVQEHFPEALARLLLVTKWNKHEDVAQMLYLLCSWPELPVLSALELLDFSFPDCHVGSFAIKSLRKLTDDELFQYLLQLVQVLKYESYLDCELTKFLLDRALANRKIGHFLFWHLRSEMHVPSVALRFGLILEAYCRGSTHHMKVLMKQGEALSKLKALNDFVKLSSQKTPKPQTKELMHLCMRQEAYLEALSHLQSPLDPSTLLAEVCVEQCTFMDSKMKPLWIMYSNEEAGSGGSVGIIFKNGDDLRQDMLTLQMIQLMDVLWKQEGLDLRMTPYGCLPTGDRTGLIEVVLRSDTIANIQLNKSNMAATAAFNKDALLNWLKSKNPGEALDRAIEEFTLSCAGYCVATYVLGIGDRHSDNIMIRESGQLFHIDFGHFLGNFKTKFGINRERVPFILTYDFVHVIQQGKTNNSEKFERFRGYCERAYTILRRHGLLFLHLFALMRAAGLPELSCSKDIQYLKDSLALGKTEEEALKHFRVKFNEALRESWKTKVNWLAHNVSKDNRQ
As to the kind of experiment: Inhibition of histidine-tagged recombinant human full length PI3Kdelta expressed in baculovirus preincubated for 15 mins followed by addition of cold ATP/gamma32P-ATP measured after 20 mins in presence of MgCl2. The method in brief: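 Final: 50 mM HEPES pH 7.5, 100 mM NaCl, 0.03% CHAPS, 10 mM MgCl2, 1 mM EGTA, 2 mM DTT, 80 µM PIP2 (PIP2:DOPS:DOPC), 500 ng/µL BSA, 2% DMSO, 10 µM ATP, 2.5 uCi γ32P-ATP. Nitrocellulose capture, phosphorimaging.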

For experiment [3], the target named is Phosphatidylinositol 3-kinase catalytic subunit type 3 (Homo sapiens, UniProt Q8NEB9). As to the kind of experiment: Inhibition of GST-tagged recombinant human full length VPS34 expressed in baculovirus preincubated for 15 mins followed by addition of cold ATP/gamma32P-ATP measured after 1 hr in presence of MnCl2. The method in brief: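 Radiometric membrane-capture assay, 10 nM purchased vps34, 15 min preincubation with inhibitor, then 1 h reaction. Final: 50 mM HEPES pH 7.5, 0.1% CHAPS, 2mM MnCl2, 1 mM EGTA, 2 mM DTT, 100 µM PI in PI:DOPS:DOPC, 500 ng/µL BSA, 2% DMSO, 10 µM ATP, 2.5 uCi γ32P-ATP; spots washed, phosphorimaged.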
Chain of Phosphatidylinositol 3-kinase catalytic subunit type 3 (Q8NEB9 whole entry): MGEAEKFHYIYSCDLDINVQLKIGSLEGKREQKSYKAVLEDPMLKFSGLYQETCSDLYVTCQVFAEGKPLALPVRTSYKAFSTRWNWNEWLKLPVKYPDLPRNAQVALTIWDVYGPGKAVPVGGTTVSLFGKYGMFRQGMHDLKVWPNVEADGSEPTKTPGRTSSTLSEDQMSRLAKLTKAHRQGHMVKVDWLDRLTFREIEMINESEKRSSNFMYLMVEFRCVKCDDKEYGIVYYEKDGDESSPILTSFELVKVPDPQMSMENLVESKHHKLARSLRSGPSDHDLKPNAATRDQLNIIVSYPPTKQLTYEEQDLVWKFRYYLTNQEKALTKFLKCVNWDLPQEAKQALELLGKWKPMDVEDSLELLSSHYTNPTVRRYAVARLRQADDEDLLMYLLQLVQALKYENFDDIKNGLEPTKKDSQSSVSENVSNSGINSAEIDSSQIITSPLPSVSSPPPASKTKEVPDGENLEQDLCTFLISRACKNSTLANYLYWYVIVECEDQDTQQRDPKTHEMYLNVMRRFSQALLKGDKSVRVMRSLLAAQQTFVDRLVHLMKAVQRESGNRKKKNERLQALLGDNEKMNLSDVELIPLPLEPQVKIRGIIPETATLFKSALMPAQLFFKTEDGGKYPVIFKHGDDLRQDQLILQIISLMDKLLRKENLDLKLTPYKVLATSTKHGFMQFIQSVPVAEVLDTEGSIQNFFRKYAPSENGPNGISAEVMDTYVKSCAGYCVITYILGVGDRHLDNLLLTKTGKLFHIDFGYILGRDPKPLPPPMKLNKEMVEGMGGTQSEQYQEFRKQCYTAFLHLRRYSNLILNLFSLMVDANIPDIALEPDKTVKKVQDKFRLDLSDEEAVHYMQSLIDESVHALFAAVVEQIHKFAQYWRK

For another experiment, the system named is Hepatitis C virus. Description: Antiviral activity against HCV genotype 2a J6/JFH1 infected in human Huh7.5 cells after 3 days by gaussia luciferase assay. Type of experiment: functional, organism-based, Hepacivirus hominis. As to conditions: subtype 2a J6/JFH1, Huh-7, 72 h. The method in brief:
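Huh7.5 cells stably infected with J6/JFH1-GLuc, kept in DMEM/10% FBS, glutamine, NEAA, pen/strep at 37 °C, 5% CO2. 10,000 cells/well; serially diluted compound added 1 h after plating; 3-day incubation. Replication read as Gaussia luciferase activity in supernatant; viability by Presto Blue.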

Experiment [4] concerns the target Phosphatidylinositol 4,5-bisphosphate 3-kinase catalytic subunit alpha isoform (Homo sapiens, UniProt P42336). Description: Inhibition of N-terminal histidine6-tagged recombinant human full length PI3Kalpha expressed in baculovirus infected Sf21 insect cells preincubated for 15 mins followed by addition of cold ATP/gamma32P-ATP measured after 15 mins. The gist of the method:
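Radiometric membrane-capture lipid kinase assay. Enzyme premixed with PIP2:DOPS:DOPC vesicles and BSA. Inhibitor diluted in 10% DMSO/kinase buffer, preincubated 15 min, then cold ATP plus γ32P-ATP added and run 15 min. Final conditions: 50mM HEPES pH 7.5, 100mM NaCl, 0.03% CHAPS, 10mM MgCl2, 1mM EGTA, 2mM DTT, 3.3nM PI3Kα, 80µM PIP2, 500ng/µL BSA, 2% DMSO, 10µM ATP, 2uCi γ32P-ATP. Product spotted onto nitrocellulose, washed in 1M NaCl/1% phosphoric acid, phosphorimaged.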

Experiment [5] deals with Phosphatidylinositol 4-kinase type 2-beta (Homo sapiens) (UniProt Q8TCG2). Description: Inhibition of flag-tagged recombinant PI4K2beta (unknown origin) transfected in HEK293T cells upto 20 uM preincubated for 15 mins followed by addition of cold ATP/gamma32P-ATP measured after 25 mins. Type of experiment: cell-based. The following applies: HEK-293T. The method in brief:
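Enzymes cloned from DNASU plasmids, FLAG-tagged, transfected into HEK293T and FLAG-immunoprecipitated, eluted with FLAG peptide. 15 min inhibitor preincubation, 25 min reaction in 20 mM Bis-Tris propane pH 7.5, 10 mM MgCl2, 0.075 mM Triton X-100, 0.5 mM EGTA, 1 mM DTT, 100 µM PI, 500 ng/µL BSA, 2% DMSO, 10 µM ATP, 2 uCi γ32P-ATP; phosphorimaging.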

Chain of Phosphatidylinositol 4,5-bisphosphate 3-kinase catalytic subunit alpha isoform (P42336 whole entry, canonical isoform): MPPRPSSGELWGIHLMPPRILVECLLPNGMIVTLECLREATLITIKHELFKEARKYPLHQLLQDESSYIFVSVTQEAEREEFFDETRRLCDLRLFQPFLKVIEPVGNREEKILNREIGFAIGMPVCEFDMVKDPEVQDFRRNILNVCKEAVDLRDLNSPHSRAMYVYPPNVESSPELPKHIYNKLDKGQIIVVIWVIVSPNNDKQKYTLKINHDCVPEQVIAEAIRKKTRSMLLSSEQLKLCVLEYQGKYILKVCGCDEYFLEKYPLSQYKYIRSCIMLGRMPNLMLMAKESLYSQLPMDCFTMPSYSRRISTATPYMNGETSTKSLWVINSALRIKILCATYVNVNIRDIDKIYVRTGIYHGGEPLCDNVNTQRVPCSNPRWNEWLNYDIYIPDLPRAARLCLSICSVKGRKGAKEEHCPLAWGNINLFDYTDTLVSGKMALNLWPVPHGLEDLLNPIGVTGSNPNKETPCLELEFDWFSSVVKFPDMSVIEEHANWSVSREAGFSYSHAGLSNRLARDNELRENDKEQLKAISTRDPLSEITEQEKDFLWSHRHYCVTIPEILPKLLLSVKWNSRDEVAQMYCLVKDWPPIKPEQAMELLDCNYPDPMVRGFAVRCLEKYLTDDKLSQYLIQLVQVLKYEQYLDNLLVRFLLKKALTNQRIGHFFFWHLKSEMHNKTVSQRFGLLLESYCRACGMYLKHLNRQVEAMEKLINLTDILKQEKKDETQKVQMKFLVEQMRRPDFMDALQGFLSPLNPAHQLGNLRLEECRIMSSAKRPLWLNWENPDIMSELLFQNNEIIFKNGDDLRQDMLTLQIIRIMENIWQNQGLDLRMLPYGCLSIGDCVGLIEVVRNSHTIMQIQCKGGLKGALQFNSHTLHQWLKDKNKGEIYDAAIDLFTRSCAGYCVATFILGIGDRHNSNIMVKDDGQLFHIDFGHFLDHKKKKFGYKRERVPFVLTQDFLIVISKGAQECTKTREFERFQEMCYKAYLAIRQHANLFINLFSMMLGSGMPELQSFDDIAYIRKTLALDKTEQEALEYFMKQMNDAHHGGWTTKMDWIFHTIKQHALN
Chain of Phosphatidylinositol 4-kinase type 2-beta (Homo sapiens) (Q8TCG2 whole entry): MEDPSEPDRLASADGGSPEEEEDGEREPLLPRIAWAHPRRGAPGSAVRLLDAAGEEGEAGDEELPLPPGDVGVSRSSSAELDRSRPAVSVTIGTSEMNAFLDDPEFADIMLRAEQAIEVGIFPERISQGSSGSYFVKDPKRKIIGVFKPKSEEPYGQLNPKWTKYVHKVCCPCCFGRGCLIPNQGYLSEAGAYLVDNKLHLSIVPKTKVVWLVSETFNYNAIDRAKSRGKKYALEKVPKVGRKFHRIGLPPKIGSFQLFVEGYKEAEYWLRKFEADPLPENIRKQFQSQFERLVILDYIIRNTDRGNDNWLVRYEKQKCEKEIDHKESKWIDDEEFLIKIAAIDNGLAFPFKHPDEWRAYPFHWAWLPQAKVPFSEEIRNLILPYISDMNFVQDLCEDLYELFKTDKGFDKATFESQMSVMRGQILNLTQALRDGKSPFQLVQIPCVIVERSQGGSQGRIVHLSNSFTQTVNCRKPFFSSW

Consider `COc1ccc(-c2sc(NC(=O)C3CCCC3)nc2C)cc1S(=O)(=O)Nc1ccc(O)cc1`, for which the IC50 – broadly, the concentration needed to halve the response being measured – in experiment [1] is 7 nM; in experiment [2], 152 nM; in experiment [3], greater than 20 µM; in the experiment with Hepatitis C virus, 630 nM; in experiment [4] it was 2 µM. Also, the inhibition (in general, the drop in the measured response relative to a control, in per cent) in experiment [5] was less than 50%.
On to `COc1ccc(-c2sc(NC(=O)C(C)(C)C)nc2C)cc1S(=O)(=O)Nc1ccc(O)cc1`, for which the IC50 was 3.6 nM in experiment [1]; 720 nM in experiment [2]; greater than 20 µM in experiment [3]; 1300 nM in the experiment with Hepatitis C virus; 10 µM in experiment [4]. In addition, in experiment [5], the inhibition was less than 20%.
